This note sets out measurements from article PMC4002122 (Chemical Research in Toxicology, 2014).

Holding throughout (assay type): in vitro ADME
Conditions in all cases: 250 μM substrate, 5 μg protein, 60 min, 37 °C

Series [1] concerns the target T1, UGT1A3 (Homo sapiens, UniProt P35503).
T1 sequence (P35503 29-534): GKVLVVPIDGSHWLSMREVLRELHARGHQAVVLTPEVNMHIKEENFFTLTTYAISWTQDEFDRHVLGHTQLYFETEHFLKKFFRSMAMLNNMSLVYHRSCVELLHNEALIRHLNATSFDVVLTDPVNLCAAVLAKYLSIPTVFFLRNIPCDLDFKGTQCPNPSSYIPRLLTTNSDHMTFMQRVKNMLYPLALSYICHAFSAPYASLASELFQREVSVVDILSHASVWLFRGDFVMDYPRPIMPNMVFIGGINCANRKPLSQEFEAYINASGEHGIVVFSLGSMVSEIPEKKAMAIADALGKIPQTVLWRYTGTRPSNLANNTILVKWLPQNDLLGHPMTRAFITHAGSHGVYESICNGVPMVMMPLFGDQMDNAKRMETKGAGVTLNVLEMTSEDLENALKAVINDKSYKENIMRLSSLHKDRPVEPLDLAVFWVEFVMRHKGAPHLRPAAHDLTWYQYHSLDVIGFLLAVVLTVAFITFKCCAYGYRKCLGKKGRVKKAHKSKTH
As to the kind of experiment: Screening of recombinant UGT1A3 for glucuronidation activity. In a few lines:
(§1)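 UGT1A1, 1A3, 1A4 and 1A6–1A10 were His-tagged and expressed in baculovirus-infected Sf9 cells; UGT2B4, 2B7, 2B15 and 2B17 were commercial membranes run per supplier protocol. 5 μg membrane protein with 250 μM substrate, 2 mM UDP-GlcUA, Tris–HCl pH 7.4, MgCl2, saccharolactone, 2% DMSO; 37 °C, 60 min; no-substrate controls. Products measured by HPLC-UV/vis; β-glucuronidase hydrolysis separated O- from carboxyl glucuronides.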

In series [2] the target is T2, UGT1A7 (Homo sapiens, UniProt Q9HAW7).
T2 sequence (Q9HAW7 26-530): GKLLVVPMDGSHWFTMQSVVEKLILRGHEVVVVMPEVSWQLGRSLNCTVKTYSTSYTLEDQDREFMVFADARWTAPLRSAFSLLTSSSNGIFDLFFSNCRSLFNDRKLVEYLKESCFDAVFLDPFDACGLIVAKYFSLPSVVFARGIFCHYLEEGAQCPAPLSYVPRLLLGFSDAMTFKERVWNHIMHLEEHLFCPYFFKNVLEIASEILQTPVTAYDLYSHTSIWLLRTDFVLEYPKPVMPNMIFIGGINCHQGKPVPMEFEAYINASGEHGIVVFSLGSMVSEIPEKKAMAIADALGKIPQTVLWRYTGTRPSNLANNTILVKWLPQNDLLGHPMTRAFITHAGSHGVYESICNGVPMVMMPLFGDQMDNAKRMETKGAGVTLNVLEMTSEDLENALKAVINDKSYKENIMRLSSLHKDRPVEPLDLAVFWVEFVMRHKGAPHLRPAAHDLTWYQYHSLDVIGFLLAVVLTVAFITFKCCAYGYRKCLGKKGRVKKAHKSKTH
As to the kind of experiment: Screening of recombinant UGT1A7 for glucuronidation activity. In short, it runs like this:
as §1

Series [3] deals with T3, UGT1A9 (Homo sapiens, UniProt O60656).
T3 sequence (O60656 26-530): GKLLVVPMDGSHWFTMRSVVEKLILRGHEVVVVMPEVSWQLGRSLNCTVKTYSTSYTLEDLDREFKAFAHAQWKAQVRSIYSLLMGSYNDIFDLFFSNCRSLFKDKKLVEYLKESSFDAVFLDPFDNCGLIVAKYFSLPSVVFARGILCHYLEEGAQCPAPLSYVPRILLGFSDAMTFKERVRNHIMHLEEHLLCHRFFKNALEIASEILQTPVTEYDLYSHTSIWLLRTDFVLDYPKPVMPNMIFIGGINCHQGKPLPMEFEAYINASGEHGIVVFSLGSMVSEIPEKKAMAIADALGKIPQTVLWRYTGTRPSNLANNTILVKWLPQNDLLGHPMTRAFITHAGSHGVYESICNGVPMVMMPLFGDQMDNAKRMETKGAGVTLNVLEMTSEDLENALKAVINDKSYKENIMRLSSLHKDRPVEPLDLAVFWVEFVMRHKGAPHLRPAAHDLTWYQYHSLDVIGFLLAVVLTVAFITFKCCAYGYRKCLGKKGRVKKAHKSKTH
As to the kind of experiment: Screening of recombinant UGT1A9 for glucuronidation activity. In short, it runs like this:
as §1

Series [4] addresses T4, UGT1A6 (Homo sapiens, UniProt P19224).
T4 sequence (P19224 27-532): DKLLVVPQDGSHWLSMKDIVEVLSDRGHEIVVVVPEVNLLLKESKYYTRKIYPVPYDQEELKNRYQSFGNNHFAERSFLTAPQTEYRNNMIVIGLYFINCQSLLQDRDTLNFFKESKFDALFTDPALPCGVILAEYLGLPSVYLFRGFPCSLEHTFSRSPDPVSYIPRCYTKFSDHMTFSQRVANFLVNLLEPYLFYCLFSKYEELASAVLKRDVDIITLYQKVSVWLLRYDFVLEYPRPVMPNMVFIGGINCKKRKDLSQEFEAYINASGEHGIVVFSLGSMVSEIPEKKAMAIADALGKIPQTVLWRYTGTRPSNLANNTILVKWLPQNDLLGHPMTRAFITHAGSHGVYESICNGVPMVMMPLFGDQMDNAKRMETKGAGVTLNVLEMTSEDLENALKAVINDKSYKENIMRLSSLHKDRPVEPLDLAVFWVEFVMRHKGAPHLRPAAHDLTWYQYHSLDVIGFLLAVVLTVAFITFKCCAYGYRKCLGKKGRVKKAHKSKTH
As to the kind of experiment: Screening of recombinant UGT1A6 for glucuronidation activity. In a few lines: as §1

Series [5] addresses T5, UGT1A4 (Homo sapiens, UniProt P22310).
T5 sequence (P22310 29-534): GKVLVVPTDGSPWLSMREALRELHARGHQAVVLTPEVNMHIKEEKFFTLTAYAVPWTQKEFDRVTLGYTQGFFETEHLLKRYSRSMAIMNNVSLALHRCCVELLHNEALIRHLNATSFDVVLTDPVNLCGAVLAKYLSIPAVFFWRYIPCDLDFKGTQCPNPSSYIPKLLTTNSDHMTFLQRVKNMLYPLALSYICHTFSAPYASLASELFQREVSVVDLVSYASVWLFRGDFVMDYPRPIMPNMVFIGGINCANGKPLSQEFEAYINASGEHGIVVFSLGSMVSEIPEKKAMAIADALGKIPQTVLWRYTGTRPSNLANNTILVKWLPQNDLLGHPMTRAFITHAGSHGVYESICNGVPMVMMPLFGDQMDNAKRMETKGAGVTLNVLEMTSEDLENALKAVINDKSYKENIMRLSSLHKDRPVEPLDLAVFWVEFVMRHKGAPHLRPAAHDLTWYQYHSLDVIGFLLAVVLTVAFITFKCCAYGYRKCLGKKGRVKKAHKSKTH
As to the kind of experiment: Screening of recombinant UGT1A4 for glucuronidation activity. In a few lines:
as §1

As to `COc1ccc(/C=C(/C(=O)O)c2cc(OC)c(OC)c(OC)c2)cc1O` [NI-12a, (E)-3-(3-hydroxy-4-methoxyphenyl)-2-(3,4,5-trimethoxyphenyl)acrylic acid], the “glucuronidation activity (glucuronide formed)” value (“glucuronidation activity” for short) was “both COO- and O-glucuronides” in series [1]; “only the hydroxyl metabolite” in series [2]; “only the hydroxyl metabolite” in series [3]; “not active” in series [4]; “not active” in series [5].
In the case of `COc1cc(/C=C/c2cc([N+](=O)[O-])c(O)c([N+](=O)[O-])c2)cc(OC)c1` [DNR-1, (E)-4-(3,5-dimethoxystyryl)-2,6-dinitrophenol], the “glucuronidation activity” value in series [1], in series [2], in series [3], in series [4] and in series [5] was “No activity” in each case.
For `COc1ccc(C=Cc2cc(OC)cc(OC)c2/C=N/O)cc1` [NI-ST-05, (E)-2,4-dimethoxy-6-(4-methoxystyryl)benzaldehyde oxime], the “glucuronidation activity” value was “inactive” in series [1]; “inactive” in series [2]; “catalyzed the formation of the C=N–O-glucuronide” in series [3]; “inactive” in series [4]; “inactive” in series [5].
